According to ChEMBL document CHEMBL1133408, “5-Arylamino-2-methyl-4,7-dioxobenzothiazoles as inhibitors of cyclin-dependent kinase 4 and cytotoxic agents” (Bioorg Med Chem Lett, 2000):
Values after ≈ are worked out from the molar mass of the structure shown.

What was measured:
[1] = tested on: A549; assay: Inhibition of A549 cancer cell proliferation; type: functional, cell-based; conditions: Homo sapiens
Summary of the method: (§1)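 Cytotoxicity measured by sulforhodamine B (SRB) assay following NCI protocols. Human tumour cell lines: A 549 (non-small cell lung, from NCI), Col 1 (human colon carcinoma, from University of Illinois at Chicago surgical oncology), HL-60 (myeloid leukaemia, from ATCC) and HepG2 (hepatocarcinoma, from ATCC).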

[2] = molecular target: Cyclin-dependent kinase 2 (Homo sapiens, UniProt P24941); assay: Inhibition of Cyclin-dependent kinase 2 (CDK2/cyclin A)
[3] = tested on: COLO1; assay: Inhibition of Col1 cancer cell proliferation; type: functional, cell-based, Homo sapiens; summary of the method: as §1
[4] = molecular target: Cyclin-dependent kinase 4 (Homo sapiens, UniProt P11802); assay: Inhibition of Cyclin-dependent kinase 4 (CDK4/cyclin Dl)
Chain of Cyclin-dependent kinase 4 (P11802 whole entry): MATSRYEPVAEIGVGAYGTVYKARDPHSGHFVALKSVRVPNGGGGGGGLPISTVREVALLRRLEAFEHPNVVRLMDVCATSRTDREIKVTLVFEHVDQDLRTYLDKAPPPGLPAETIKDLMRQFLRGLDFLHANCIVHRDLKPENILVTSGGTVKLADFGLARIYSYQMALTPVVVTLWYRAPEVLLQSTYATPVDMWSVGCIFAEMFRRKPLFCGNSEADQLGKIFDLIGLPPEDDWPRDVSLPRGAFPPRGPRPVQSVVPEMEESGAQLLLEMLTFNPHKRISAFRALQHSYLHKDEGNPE

[5] = tested on: HL-60; assay: Inhibition of HL60 cancer cell proliferation; type: functional, cell-based, Homo sapiens; summary of the method: as §1
[6] = tested on: HepG2; assay: Inhibition of HepG2 cancer cell proliferation; type: functional, cell-based; conditions: Homo sapiens; summary of the method: as §1
[7] = Homo sapiens, COLO1, read-out: IC50
[8] = Homo sapiens, HL-60, read-out: IC50

IC50 [1] | IC50 [2] | IC50 [3, 7] | IC50 [4] | IC50 [5, 8] | IC50 [6] | IC50 ([3]; colo1) | IC50 ([5]; hl-60) | Compound
1.76 µg/mL (≈ 5.6 µM) | > 200 µM | 2.09 µg/mL (≈ 6.65 µM) | 20 µM | 0.29 µg/mL (≈ 0.922 µM) | 1.53 µg/mL (≈ 4.87 µM) |  |  | CCOc1ccc(NC2=CC(=O)c3sc(C)nc3C2=O)cc1
57 µg/mL (≈ 191 µM) |  | 87 µg/mL (≈ 292 µM) |  | 50 µg/mL (≈ 168 µM) |  |  |  | Cn1cnc2c(NCc3ccccc3)nc(NCCO)nc21 [OLOMOUCINE]
0.64 µg/mL (≈ 2.37 µM) | > 200 µM | 1.93 µg/mL (≈ 7.14 µM) | 6 µM | 0.28 µg/mL (≈ 1.04 µM) | 1.3 µg/mL (≈ 4.81 µM) |  |  | Cc1nc2c(s1)C(=O)C=C(Nc1ccccc1)C2=O
3.6 µg/mL (≈ 10.3 µM) | > 200 µM | 6.57 µg/mL (≈ 18.8 µM) | 6.7 µM | 0.28 µg/mL (≈ 0.802 µM) | 2.78 µg/mL (≈ 7.96 µM) |  |  | Cc1nc2c(s1)C(=O)C=C(Nc1ccc(Br)cc1)C2=O
2.08 µg/mL (≈ 5.25 µM) | > 200 µM | 2.08 µg/mL (≈ 5.25 µM) | 3 µM | 0.24 µg/mL (≈ 0.606 µM) | 1.95 µg/mL (≈ 4.92 µM) |  |  | Cc1nc2c(s1)C(=O)C=C(Nc1ccc(I)cc1)C2=O
1.69 µg/mL (≈ 5.86 µM) | > 200 µM | 1.94 µg/mL (≈ 6.73 µM) | 6.3 µM | 0.23 µg/mL (≈ 0.798 µM) | 1.51 µg/mL (≈ 5.24 µM) |  |  | Cc1nc2c(s1)C(=O)C=C(Nc1ccc(F)cc1)C2=O

Continued, compound first:

Compound | IC50 [1] | IC50 [2] | IC50 [3, 7] | IC50 [4] | IC50 [5, 8] | IC50 [6] | IC50 ([3]; colo1) | IC50 ([5]; hl-60)
CISPLATIN |  |  |  |  |  |  | 1.38 µg/mL | 0.7 µg/mL
COc1ccc(NC2=CC(=O)c3sc(C)nc3C2=O)cc1 | 1.65 µg/mL (≈ 5.49 µM) | > 200 µM | 2.01 µg/mL (≈ 6.69 µM) | 5.6 µM | 0.27 µg/mL (≈ 0.899 µM) | 1.39 µg/mL (≈ 4.63 µM) |  | 
Cc1ccc(NC2=CC(=O)c3sc(C)nc3C2=O)cc1 | 0.61 µg/mL (≈ 2.15 µM) | > 200 µM | 1.08 µg/mL (≈ 3.8 µM) | 6 µM | 0.3 µg/mL (≈ 1.06 µM) |  |  | 
Cc1nc2c(s1)C(=O)C=C(Nc1ccc(O)cc1)C2=O | 0.7 µg/mL (≈ 2.44 µM) | > 200 µM | 1.85 µg/mL (≈ 6.46 µM) | 6.7 µM | 0.26 µg/mL (≈ 0.908 µM) | 1.36 µg/mL (≈ 4.75 µM) |  | 
Cc1nc2c(s1)C(=O)C=C(Nc1ccc(Cl)cc1)C2=O | 3.6 µg/mL (≈ 11.8 µM) | > 200 µM | 20 µg/mL (≈ 65.6 µM) | 7 µM | 0.33 µg/mL (≈ 1.08 µM) | 3.23 µg/mL (≈ 10.6 µM) |  | 
